For data set [1], the target named is T1, Thromboxane A2 receptor (Homo sapiens, UniProt P21731).
T1 sequence (P21731 whole entry): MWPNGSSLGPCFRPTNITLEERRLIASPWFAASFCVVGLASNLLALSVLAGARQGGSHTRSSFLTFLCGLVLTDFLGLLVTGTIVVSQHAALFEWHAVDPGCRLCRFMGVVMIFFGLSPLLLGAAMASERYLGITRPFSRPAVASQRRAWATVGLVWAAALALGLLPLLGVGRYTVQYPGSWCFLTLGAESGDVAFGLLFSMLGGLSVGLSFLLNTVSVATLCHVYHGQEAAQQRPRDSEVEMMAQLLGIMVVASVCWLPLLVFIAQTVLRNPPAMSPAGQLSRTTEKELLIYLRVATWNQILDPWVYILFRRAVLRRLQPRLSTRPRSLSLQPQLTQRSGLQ
The data set can be described thus: Displacement of [3H]SQ-29548 from human prostanoid TP receptor expressed in QBI-HEK 293A cells after 2 hrs by scintillation proximity assay. In kind it is cell-based, HEK293.

The target in data set [2] is T2, Thromboxane A2 receptor (Mus musculus, UniProt P30987).
T2 sequence (P30987 whole entry): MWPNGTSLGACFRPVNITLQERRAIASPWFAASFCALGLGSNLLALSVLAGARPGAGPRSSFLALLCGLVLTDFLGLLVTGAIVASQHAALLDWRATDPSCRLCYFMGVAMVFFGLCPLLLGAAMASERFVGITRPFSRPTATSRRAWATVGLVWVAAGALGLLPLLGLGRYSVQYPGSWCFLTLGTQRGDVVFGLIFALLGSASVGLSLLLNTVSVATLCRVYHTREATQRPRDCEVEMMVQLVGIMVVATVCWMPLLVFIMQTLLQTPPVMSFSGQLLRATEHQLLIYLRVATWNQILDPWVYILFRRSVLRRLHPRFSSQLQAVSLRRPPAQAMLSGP
Briefly: Displacement of [3H]SQ-29548 from mouse prostanoid TP receptor expressed in QBI-HEK 293A cells after 2 hrs by scintillation proximity assay. The data set is classed as cell-based, HEK293. In outline: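 Membranes from QBI-HEK 293A cells stably expressing mouse TP receptor. Cells were harvested in PBS/1 mM EDTA, homogenized in 20 mM Hepes/1 mM EGTA/0.5 mM DTT with protease inhibitors, spun at 1000g and then 21 000 rpm, and the pellet resuspended in Hepes/EGTA/100 mM NaCl. Antagonist at 10 concentrations, 62.5 μg membrane, 100 μg PVT-WGA SPA beads and 20 nM [3H]SQ29,548 in 50 mM Tris, 4 mM CaCl2, 0.1% ascorbate, pH 7.5, 2 h at 25 °C.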
For orientation: In a radioligand displacement assay an active substance lowers the binding of a labelled ligand.

Data set [3] is described as follows: Solubility of the compound in acetonitrile at 10 uM after 2 hrs by spectrophotometry. The data set is classed as physicochemical.
Data set [4] in a line: Lipophilicity, log D of the compound at pH 7.4 by pH metric method. Conditions: buffer. The data set is classed as physicochemical.
Data set [5] is described as follows: Octanol-phosphate buffer partition coefficient, log P of the compound by pH metric method. In kind it is physicochemical.
Data set [6] can be described thus: Dissociation constant, pKa of the compound by pH metric method. The data set is classed as physicochemical.
Data set [7] concerns the target T2, Thromboxane A2 receptor. The data set can be described thus: Antagonist activity at mouse prostanoid TP receptor expressed in QBI-HEK 293A cells assessed as inhibition of […]-induced increase in inositol monophosphate after 1 hr by time-resolved fluorescence assay. In kind it is functional, cell-based, HEK293. An outline of the steps: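 QBI-HEK 293A cells stably transfected with human or mouse TP receptor cDNA, seeded at 10 000 cells/well and grown 16 h at 37 °C. Cells were preincubated 15 min at 37 °C with antagonist at varying concentrations in Hepes-buffered saline containing 50 mM LiCl, pH 7.4. I-BOP was then added at 1.6 nM for 1 h. IP1 was measured by HTRF (Tb anti-IP1 cryptate/D2-IP1, 1 h at 25 °C) as the 665/620 nm ratio.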

Data set [8] addresses T1, Thromboxane A2 receptor.

Molecules are shown by their SMILES.

In the case of `CC1=C(O)C(Cc2cccc(CCNS(=O)(=O)c3ccc(Cl)cc3)c2)CC1=O` (centres undefined), the results for the Kd on Thromboxane A2 receptor [1] and at Thromboxane A2 receptor [2] were 328 nM and 26 nM, respectively.
For `O=C1C=C(O)CC1Cc1ccc(Br)cc1` (centres undefined), the solubility result in data set [3] is recorded as “soluble”. In addition, in data set [4], the logD (usually the decadic logarithm of the distribution of all forms, ionised or not, between an organic phase and buffer at a given pH) was -0.42. In data set [5], the lipophilicity (logP) (commonly a log measure of how a compound divides between an organic and an aqueous phase) is 3.02. In addition, the pKa (in general, the pH at which an ionisable group is half protonated) in data set [6] was determined as 3.96.
As to `O=C(O)CCc1cccc(CCNS(=O)(=O)c2ccc(Cl)cc2)c1`, binding on Thromboxane A2 receptor [2] was characterised by a dissociation constant (Kd) of 26 nM.
Turning to `O=C(O)CCc1ccc(Br)cc1`, the solubility entry in data set [3] was “soluble”. In addition, in data set [4], the logD was found to be 0.01. Further, the logP in data set [5] came out at 3. The pKa in data set [6] came to 4.33.
`O=C1C=C(O)CC1` displayed a pKa in data set [6] of 4.2.
In the case of `O=S(=O)(NCCc1cccc(CCCO)c1)c1ccc(Cl)cc1`, the values for the IC50 at Thromboxane A2 receptor [7] and against Thromboxane A2 receptor [8] were 1630 nM and 15100 nM, respectively. For the same compound, the figures for the Kd on Thromboxane A2 receptor [1] and at Thromboxane A2 receptor [2] were greater than 10000 nM and 10000 nM, respectively.
As for `Brc1ccc(Cc2nn[nH]n2)cc1`, the solubility entry in data set [3] is listed as “soluble”. The same compound registered a logD in data set [4] of -0.42. In addition, the logP in data set [5] worked out at 2.21. In data set [6], this compound had a pKa of 4.62.
With `O=C1CCC(O)=C1CCc1cccc(CCNS(=O)(=O)c2ccc(Cl)cc2)c1`, at Thromboxane A2 receptor [8], the IC50 (usually the concentration that gives 50% inhibition) was greater than 10000 nM.
For the compound `O=c1c(O)c(NCc2cccc(CCNS(=O)(=O)c3ccc(Cl)cc3)c2)c1=O`, the figures for the IC50 on Thromboxane A2 receptor [7] and against Thromboxane A2 receptor [8] were 91 nM and 377 nM, respectively. Also, the Kd (usually the concentration at which binding is half-saturated) on Thromboxane A2 receptor [1] was 359 nM; at Thromboxane A2 receptor [2], 17 nM.
In the case of `O=C1CCC(O)=C1Cc1cccc(CCNS(=O)(=O)c2ccc(Cl)cc2)c1`, the Kd came out at 11400 nM on Thromboxane A2 receptor [1] and 1200 nM at Thromboxane A2 receptor [2]. For the same compound, the IC50 on Thromboxane A2 receptor [8] is greater than 10000 nM.
For the compound `CC1=C(OCC(C)C)CC(Cc2cccc(CCNS(=O)(=O)c3ccc(Cl)cc3)c2)C1=O` (centres undefined), the IC50 against Thromboxane A2 receptor [8] was greater than 10000 nM.
Regarding `CC1=C(O)CC(Cc2ccc(Br)cc2)C1=O` (centres undefined), the solubility result in data set [3] is recorded as “soluble”. This compound yielded a logD in data set [4] of 0.11. The compound also had a logP in data set [5] of 3.28. For the same compound, the pKa in data set [6] came to 4.24.
Regarding `O=S(=O)(NCCc1cccc(CCc2nnn[nH]2)c1)c1ccc(Cl)cc1`, the IC50 worked out at 8 nM at Thromboxane A2 receptor [7] and 64 nM against Thromboxane A2 receptor [8]. For the same compound, the figures for the Kd at Thromboxane A2 receptor [1] and at Thromboxane A2 receptor [2] were 331 nM and 19 nM, respectively.
On to `O=C1CCC(O)=C1Cc1ccc(Br)cc1`, for which the solubility entry in data set [3] is “soluble”. In addition, the logD in data set [4] is -0.19. In data set [5], this compound had a logP of 3.01. Further, the pKa in data set [6] stood at 4.2.
`CC1=C(O)CCC1=O` gave a pKa in data set [6] of 4.47.
Turning to `O=C1C=C(O)C(Cc2cccc(CCNS(=O)(=O)c3ccc(Cl)cc3)c2)C1` (centres undefined), the Kd at Thromboxane A2 receptor [1] came to 203 nM; on Thromboxane A2 receptor [2], 11 nM.
